{"source": "ChEMBL document CHEMBL4725271", "about": "“Design and synthesis of pyrazolo[3,4-d]pyrimidinone derivatives: Discovery of selective phosphodiesterase-5 inhibitors” (Bioorg Med Chem Lett, 2020)", "key": {"[1]": {"target": "cGMP-specific 3',5'-cyclic phosphodiesterase (Homo sapiens, UniProt O76074)", "experiment": "Inhibition of PDE5 (unknown origin)"}, "Corpus cavernosum [2]": {"system": "Corpus cavernosum", "experiment": "Induction of smooth muscle relaxation in male albino rat corpus-cavernosum assessed as reduction in phenylephrine-induced contraction", "type": "functional, tissue-based"}, "Corpus cavernosum [3]": {"system": "Corpus cavernosum", "experiment": "Induction of smooth muscle relaxation in male albino rat corpus-cavernosum assessed as reduction in phenylephrine-induced contraction relative to sildenafil", "type": "functional", "in_short": "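Isolated penile corpus cavernosum strips from adult male albino rats anaesthetized with sodium pentobarbital (50mg/kg, i.v.), held in Krebs-Henseleit solution at 37°C aerated with carbogen under 1g initial tension. Equilibrated ~90 min with solution renewed every 15 min. Cumulative concentration-response curves in phenylephrine-contracted tissue, recorded isometrically.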"}}}
{"compound": "COc1ccc(CNc2nc(N3CCC[C@H]3CO)ncc2C(=O)NCCCO)cc1Cl", "values": [{"measurement": "IC50", "setting": "[1]", "value": 6.6, "unit": "nM"}]}
{"compound": "COc1ccc(CNc2nc(OCc3ccccn3)ncc2C(=O)OCc2ccccn2)cc1Cl", "values": [{"measurement": "IC50", "setting": "[1]", "value": 2.1, "unit": "nM"}]}
{"compound": "COc1ccc(CNc2nc(OCc3ccccn3)ncc2C(=O)OCc2ncccn2)cc1Cl", "values": [{"measurement": "IC50", "setting": "[1]", "value": 4.2, "unit": "nM"}]}
{"compound": "COc1ccc(CNc2nc(OCc3ccccn3)ncc2C(=O)NCc2ccccn2)cc1Cl", "values": [{"measurement": "IC50", "setting": "[1]", "value": 2.7, "unit": "nM"}]}
{"compound": "COCCCNC(=O)c1cnc(OCc2ccccn2)nc1NCc1ccc(OC)c(Cl)c1", "values": [{"measurement": "IC50", "setting": "[1]", "value": 15, "unit": "nM"}]}
{"compound": "COc1ccc(CNc2nc(OCc3ccccn3)ncc2C(=O)NCCN2CCOCC2)cc1Cl", "values": [{"measurement": "IC50", "setting": "[1]", "value": 5.6, "unit": "nM"}]}
{"compound": "COc1ccc(CNc2nc(OCc3ccccn3)ncc2C(=O)NCCCO)cc1Cl", "values": [{"measurement": "IC50", "setting": "[1]", "value": 13, "unit": "nM"}]}
{"compound": "COc1ccc(CNc2nc(OCc3ccccn3)ncc2C(=O)NCCCCO)cc1Cl", "values": [{"measurement": "IC50", "setting": "[1]", "value": 12, "unit": "nM"}]}
{"compound": "COc1ccc(CNc2nc(N(C)CCO)ncc2C(=O)NCc2ccccn2)cc1Cl", "values": [{"measurement": "IC50", "setting": "[1]", "value": 32, "unit": "nM"}]}
{"compound": "COc1ccc(CNc2nc(N3CCC(O)CC3)ncc2C(=O)NCc2ccccn2)cc1Cl", "values": [{"measurement": "IC50", "setting": "[1]", "value": 59, "unit": "nM"}]}
{"compound": "COc1ccc(CNc2nc(N3CCC[C@H]3CO)ncc2C(=O)N[C@H]2CC[C@H](O)CC2)cc1Cl", "values": [{"measurement": "IC50", "setting": "[1]", "value": 1.8, "unit": "nM"}]}
{"compound": "COc1ccc(CNc2nc(N3Cc4ccccc4C[C@@H]3CO)ncc2C(=O)NCc2ccccn2)cc1Cl", "values": [{"measurement": "IC50", "setting": "[1]", "value": 6.5, "unit": "nM"}]}
{"compound": "O=c1[nH]c(-c2ccccc2O)nc2c1cnn2-c1ccc(Br)cc1", "values": [{"measurement": "EC50", "setting": "Corpus cavernosum [2]", "value": 338, "unit": "nM"}, {"measurement": "Emax", "setting": "Corpus cavernosum [3]", "value": 167, "unit": "%"}]}
{"compound": "COc1ccc(CNc2nc(N3CCO[C@H](CO)C3)ncc2C(=O)NCc2ccccn2)cc1Cl", "values": [{"measurement": "IC50", "setting": "[1]", "value": 32, "unit": "nM"}]}
{"compound": "Nc1ccccc1NCc1nc2c(cnn2-c2ccccc2)c(=O)[nH]1", "values": [{"measurement": "EC50", "setting": "Corpus cavernosum [2]", "value": 6800, "unit": "nM"}, {"measurement": "Emax", "setting": "Corpus cavernosum [3]", "value": 113, "unit": "%"}]}
{"compound": "COc1ccc(CN(C)c2nc(OCc3ccccn3)ncc2C(=O)NCc2ccccn2)cc1Cl", "values": [{"measurement": "IC50", "setting": "[1]", "value": 85, "unit": "nM"}]}
{"compound": "COc1ccc(CNc2nc(N3CCC[C@H]3CO)ncc2C(=O)NC[C@@H]2CN(C)CCO2)cc1Cl", "values": [{"measurement": "IC50", "setting": "[1]", "value": 6.1, "unit": "nM"}]}
{"compound": "CCCCOc1ccccc1-c1nc2c(cnn2-c2ccccc2)c(=O)[nH]1", "values": [{"measurement": "EC50", "setting": "Corpus cavernosum [2]", "value": 630, "unit": "nM"}, {"measurement": "Emax", "setting": "Corpus cavernosum [3]", "value": 170, "unit": "%"}]}
{"compound": "O=C(O)c1ccccc1OCc1nc2c(cnn2-c2ccccc2)c(=O)[nH]1", "values": [{"measurement": "EC50", "setting": "Corpus cavernosum [2]", "value": 223, "unit": "nM"}]}
{"compound": "COc1ccc(CNc2nc(N3CCC[C@@H]3CO)ncc2C(=O)NCc2ccccn2)cc1Cl", "values": [{"measurement": "IC50", "setting": "[1]", "value": 1.2, "unit": "nM"}]}
{"compound": "CCCOc1ccccc1-c1nc2c(cnn2-c2ccc(Br)cc2)c(=O)[nH]1", "values": [{"measurement": "EC50", "setting": "Corpus cavernosum [2]", "value": 830, "unit": "nM"}, {"measurement": "Emax", "setting": "Corpus cavernosum [3]", "value": 140, "unit": "%"}]}
{"compound": "CC(C)Oc1ccccc1-c1nc2c(cnn2-c2ccc(Br)cc2)c(=O)[nH]1", "values": [{"measurement": "EC50", "setting": "Corpus cavernosum [2]", "value": 280, "unit": "nM"}]}
{"compound": "COc1ccc(CNc2nc(N3CCCC[C@H]3CO)ncc2C(=O)NCc2ccccn2)cc1Cl", "values": [{"measurement": "IC50", "setting": "[1]", "value": 54, "unit": "nM"}]}
{"compound": "O=c1[nH]c(CNc2ccccc2O)nc2c1cnn2-c1ccccc1", "values": [{"measurement": "EC50", "setting": "Corpus cavernosum [2]", "value": 250, "unit": "nM"}, {"measurement": "Emax", "setting": "Corpus cavernosum [3]", "value": 125, "unit": "%"}]}
{"compound": "CC(C)Oc1ccccc1-c1nc2c(cnn2-c2ccccc2)c(=O)[nH]1", "values": [{"measurement": "EC50", "setting": "Corpus cavernosum [2]", "value": 500, "unit": "nM"}, {"measurement": "Emax", "setting": "Corpus cavernosum [3]", "value": 130, "unit": "%"}]}
{"compound": "COc1ccc(CNc2nc(OCc3ccccn3)ncc2C(=O)Nc2ncccn2)cc1Cl", "values": [{"measurement": "IC50", "setting": "[1]", "value": 12, "unit": "nM"}]}
{"compound": "COc1ccc(CNc2nc(OCc3ccccn3)ncc2C(=O)N[C@H]2CC[C@@H](O)CC2)cc1Cl", "values": [{"measurement": "IC50", "setting": "[1]", "value": 3.5, "unit": "nM"}]}
{"compound": "COC(=O)c1ccccc1OCc1nc2c(cnn2-c2ccccc2)c(=O)[nH]1", "values": [{"measurement": "EC50", "setting": "Corpus cavernosum [2]", "value": 100, "unit": "nM"}, {"measurement": "Emax", "setting": "Corpus cavernosum [3]", "value": 130, "unit": "%"}]}
{"compound": "CCCCOc1ccccc1-c1nc2c(cnn2-c2ccc(Br)cc2)c(=O)[nH]1", "values": [{"measurement": "EC50", "setting": "Corpus cavernosum [2]", "value": 4.89, "unit": "nM"}, {"measurement": "Emax", "setting": "Corpus cavernosum [3]", "value": 160, "unit": "%"}]}
{"compound": "O=c1[nH]c(CNc2ccccc2O)nc2c1cnn2-c1ccc(Br)cc1", "values": [{"measurement": "EC50", "setting": "Corpus cavernosum [2]", "value": 5050, "unit": "nM"}, {"measurement": "Emax", "setting": "Corpus cavernosum [3]", "value": 133, "unit": "%"}]}
{"compound": "COc1ccc(CNc2nc(N3CCCC[C@H]3CO)ncc2C(=O)NCc2ncccn2)cc1Cl", "values": [{"measurement": "IC50", "setting": "[1]", "value": 63, "unit": "nM"}]}
{"compound": "Nc1ccccc1NCc1nc2c(cnn2-c2ccc(Br)cc2)c(=O)[nH]1", "values": [{"measurement": "EC50", "setting": "Corpus cavernosum [2]", "value": 707, "unit": "nM"}, {"measurement": "Emax", "setting": "Corpus cavernosum [3]", "value": 148, "unit": "%"}]}
{"compound": "O=c1[nH]c(-c2ccccc2O)nc2c1cnn2-c1ccccc1", "values": [{"measurement": "EC50", "setting": "Corpus cavernosum [2]", "value": 500, "unit": "nM"}, {"measurement": "Emax", "setting": "Corpus cavernosum [3]", "value": 93, "unit": "%"}]}
{"compound": "CCCOc1ccccc1-c1nc2c(cnn2-c2ccccc2)c(=O)[nH]1", "values": [{"measurement": "EC50", "setting": "Corpus cavernosum [2]", "value": 234, "unit": "nM"}, {"measurement": "Emax", "setting": "Corpus cavernosum [3]", "value": 150, "unit": "%"}]}
{"compound": "COc1ccc(CN=c2[nH]c(N3CCC[C@H]3CO)ncc2C(=O)NCc2ncccn2)cc1Cl", "note": "(stereo in doubt; T5)", "values": [{"measurement": "IC50", "setting": "[1]", "value": 25, "unit": "nM"}]}
{"compound": "COc1ccc(CN=c2[nH]c(N3CCC[C@H]3CO)ncc2C(=O)NCc2ncccn2)cc1Cl", "note": "(stereo in doubt; T6)", "values": [{"measurement": "IC50", "setting": "[1]", "value": 5.2, "unit": "nM"}]}
